{
  "source": "ChEMBL document CHEMBL1255482",
  "about": "“Novel mechanism of glycopeptide resistance in the A40926 producer Nonomuraea sp. ATCC 39727” (2010)",
  "assay_type_in_all_cases": "functional",
  "key": {"Nonomuraea [1]": {"system": "Nonomuraea", "assay": "Antimicrobial activity against Nonomuraea sp. ATCC 39727 selected after 0.25 ug/ml of teicoplanin exposure", "outline": "(§1)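 Exponential-phase mycelium (about 48 h, 28°C, shaken, in SM) was exposed to the inducing glycopeptide for 24 h. It was then harvested, suspended in 0.9% NaCl and sonicated. Up to 10⁷ CFU were spread on SM agar with a glycopeptide concentration series and incubated 15 days at 28°C. MIC was taken from the population analysis profile as the concentration inhibiting 99.99% of colonies. Values are the mean of three independent experiments.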"}, "Nonomuraea [2]": {"system": "Nonomuraea", "assay": "Antimicrobial activity against Nonomuraea sp. ATCC 39727 selected after 12 ug/ml of compound exposure", "outline": "as §1"}, "Nonomuraea [3]": {"system": "Nonomuraea", "assay": "Antimicrobial activity against vanY-deficient Nonomuraea sp. ATCC 39727", "outline": "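The ΔvanY mutant replaces the vanY coding sequence with the aac(3)IV cassette. Its sonicated exponential-phase mycelium (SM, 28°C, about 48 h) was plated, up to 10⁷ CFU, on SM agar carrying graded glycopeptide concentrations and incubated 15 days at 28°C. MIC is the concentration inhibiting 99.99% of the population, read from the population analysis profile.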"}, "Streptomyces venezuelae": {"system": "Streptomyces venezuelae", "assay": "Antimicrobial activity against Streptomyces venezuelae ATCC 10595 harboring vanY gene", "outline": "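Population analysis profile: 10⁷ spores of each strain were plated on MYM agar containing graded antibiotic levels and incubated 3 days. Surviving colonies were counted, and MIC was taken as the concentration inhibiting growth of 99.99% of the population.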"}, "Streptomyces coelicolor": {"system": "Streptomyces coelicolor", "assay": "Antimicrobial activity against Streptomyces coelicolor"}, "[4]": {"system": "Actinoplanes teichomyceticus", "assay": "Antimicrobial activity against Actinoplanes teichomyceticus"}, "Nonomuraea [5]": {"system": "Nonomuraea", "assay": "Antimicrobial activity against Nonomuraea sp. ATCC 39727", "outline": "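MIC taken from population analysis profiles. Sonicated mycelium from exponential-phase SM cultures (about 48 h, 28°C, shaken) was suspended in 0.9% NaCl. Up to 10⁷ CFU were spread per SM agar plate containing a range of glycopeptide concentrations and incubated 15 days at 28°C. Colonies were counted for the surviving fraction. MIC is the concentration inhibiting 99.99% of the population; mean of three independent experiments.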"}, "Nonomuraea [6]": {"system": "Nonomuraea", "assay": "Microbicidal activity against Nonomuraea sp. ATCC 39727 at 5000 ug/ml after 24 hrs", "outline": "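MBC: sonicated mycelium was grown in SM flasks for three generations, then given increasing antibiotic concentrations for a further 24 h. It was washed with physiological saline, diluted and plated on antibiotic-free SM agar for about 15 days at 28°C to give the surviving fraction. Under 0.1% survival counted as bactericidal; mean of three experiments.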"}, "Nonomuraea [7]": {"system": "Nonomuraea", "assay": "Antimicrobial activity against Nonomuraea sp. ATCC 39727 selected after 0.5 ug/ml of A40926 exposure", "outline": "as §1"}},
  "note": "The source made the active and inactive calls. The calls are words filed in the database; no cut-off is given here.",
  "data": [
    {"smiles": "CN[C@H](CC(C)C)C(=O)N[C@H]1C(=O)N[C@@H](CC(N)=O)C(=O)N[C@H]2C(=O)N[C@H]3C(=O)N[C@H](C(=O)N[C@H](C(=O)O)c4cc(O)cc(O)c4-c4cc3ccc4O)[C@H](O)c3ccc(c(Cl)c3)Oc3cc2cc(c3O[C@@H]2O[C@H](CO)[C@@H](O)[C@H](O)[C@H]2O[C@H]2C[C@](C)(N)[C@H](O)[C@H](C)O2)Oc2ccc(cc2Cl)[C@H]1O", "note": "[VANCOMYCIN]", "values": [
      {"measurement": "MIC", "setting": "Nonomuraea [1]", "result": 27, "unit": "µg/mL"},
      {"measurement": "MIC", "setting": "Nonomuraea [2]", "result": 20, "unit": "µg/mL"},
      {"measurement": "MIC", "setting": "Nonomuraea [3]", "result": 4, "unit": "µg/mL"},
      {"measurement": "Activity", "setting": "Streptomyces venezuelae", "result": "inactive"},
      {"measurement": "MIC", "setting": "Streptomyces coelicolor", "result": 100, "unit": "µg/mL"},
      {"measurement": "MIC", "setting": "[4]", "result": 90, "unit": "µg/mL"},
      {"measurement": "MIC", "setting": "Nonomuraea [5]", "result": 19.5, "unit": "µg/mL"},
      {"measurement": "Activity", "setting": "Nonomuraea [6]", "result": "inactive"},
      {"measurement": "MIC", "setting": "Nonomuraea [7]", "result": 35, "unit": "µg/mL"}
    ]},
    {"smiles": "NC[C@H]1O[C@H](O[C@H]2[C@H](O)[C@@H](O[C@H]3O[C@H](CO)[C@@H](O)[C@H](N)[C@H]3O)[C@H](N)C[C@@H]2N)[C@H](O)[C@@H](O)[C@@H]1O", "values": [
      {"measurement": "Activity", "setting": "Nonomuraea [6]", "result": "Active"}
    ]}
  ]
}
